MT1-MMP act inh = blocks activation of human MT1-MMP | P50281 | HT1080 RFP-PRO-GFP cells, GFP/RFP ratio fluorescence, overnight; percent of plate control window, DMSO zero | GFP/RFP ratio change, % at 20 µM | 0.061% of 360,000 active;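 active means GFP/RFP ratio change of at least 30% with cell ATP level not reduced by more than half and red fluorescence within 50% of control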
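Assay system: RFP-PRO-GFP reporter HT1080 cells; read-out basis: GFP/RFP fluorescence ratio; benchmarks: DMSO wells and RFP-L50D-GFP cells; doses: 20 µM single dose, 1% DMSO; schedule: overnight cell settling, then overnight compound exposure, 37 °C, 5% CO2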
Vif imaging = blocks HIV Vif function. HEK293T cells, Vif self-association by quenched fluorescence, imaging, 24 h. inhibition, % at 7.49 µM. 0.35% of 340,000 active. AID 602346; in the data active means inhibition above about 50%, passing the limit was not always enough
HCV core dimer = blocks dimerization of HCV core protein. TR-FRET GST/Flag-core106 dimerization, 1536-well. inhibition, % at 5 µM. 0.33% of 300,000 active;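 active means inhibition above the mean of all tested compounds plus 3 SD, set per screening campaign, cut at about 45% in these data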
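test system = GST/Flag-tagged HCV core106 proteins | probe or stimulus = Eu donor and XL665 acceptor anti-tag antibodies | times = compound-protein-antibody incubation 4 h at 22.5 °C | signal = TR-FRET, excitation 340 nm, emission 617 and 671 nm | measure = percent inhibition of core106 dimerization signal | controls = wells lacking GST-core106 and wells with excess unlabelled core106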
NR2E3 ag-1 = activates human photoreceptor nuclear receptor NR2E3; 0.12% of 320,000 active; Q9Y5X4; AID 2300; inhibition of corepressor binding, % at 4.78 µM; GST-NR2E3/biotin-RetCOR TR-FRET, 1536-well;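 active means percent inhibition above the cutoff of mean plus 3 SD of all tested compounds, set per screening campaign, cut at about 20% in these data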;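 further: 0% = DMSO wells and 100% = biotin wells as full block of FRET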
Target sequence (Q9Y5X4 whole entry, looked up): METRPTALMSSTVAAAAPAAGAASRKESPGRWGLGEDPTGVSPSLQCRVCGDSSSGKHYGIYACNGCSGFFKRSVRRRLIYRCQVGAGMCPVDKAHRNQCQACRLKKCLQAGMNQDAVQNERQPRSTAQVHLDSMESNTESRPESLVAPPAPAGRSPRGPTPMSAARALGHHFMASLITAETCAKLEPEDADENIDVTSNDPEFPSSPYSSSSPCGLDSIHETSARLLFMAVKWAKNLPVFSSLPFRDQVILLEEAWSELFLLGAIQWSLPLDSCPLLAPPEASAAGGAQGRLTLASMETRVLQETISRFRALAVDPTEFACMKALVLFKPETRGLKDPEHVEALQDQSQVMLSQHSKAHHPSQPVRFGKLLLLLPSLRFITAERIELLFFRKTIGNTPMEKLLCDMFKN
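Material: NR2E3–RetCOR corepressor complex / Incubation: Compound–protein incubation for 5 h at 4 °C / Dosing: compound at 4.8 µM, single dose / Detection: time-resolved FRET / Benchmarks: high control biotin, low control 0.6% DMSO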
NR2E3 ag-2 = activates human NR2E3 receptor; 0.35% of 360,000 active; Q9Y5X4; inhibition of corepressor binding, % at 3.98 µM; CHO-S Gal4-NCOR/VP16-NR2E3 two-hybrid, luciferase;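 active means inhibition above the mean of all tested compounds plus 3 SD, cut at about 70% in these data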;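 further: 0% = DMSO with NR2E3 transfected cells and 100% = cells lacking NR2E3 construct; higher means lower luciferase signal from less NR2E3 corepressor binding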
DAGLB inh = diacylglycerol lipase beta (human) inhibition. HEK293T DAGLB membrane lysate, EnzChek fluorogenic substrate. inhibition, % at 5.17 µM. 0.059% of 340,000 active. AID 504411; in the data active means inhibition above about 34%;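 further: 0% = enzyme with vehicle and 100% = wells lacking enzyme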
NR2E3 ag confirm = NR2E3 agonism confirmed in two-hybrid assay | shares compounds with NR2E3 ag-2 | CHO-S mammalian two-hybrid NR2E3-NCOR, luciferase luminescence | inhibition, % at 3.98 µM | 51% of 2,300 active;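 active means average inhibition above a cutoff equal to the mean inhibition of all tested compounds plus one SD, cut at about 70% in these data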;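 further: 0% = DMSO in NR2E3 cells and 100% = DMSO in cells lacking NR2E3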
GAL4-VP16 luc = counter-screen for NR2E3 agonists: GAL4-VP16 reporter inhibitors; shares compounds with NR2E3 ag-2; CHO-S GAL4-VP16 luciferase reporter, luminescence; inhibition, % at 3.98 µM; 29% of 2,300 active;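 active means mean inhibition above a cutoff equal to the average over all tested compounds plus one standard deviation, cut at about 70% in these data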;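 further: luciferase from a UAS reporter driven by GAL4-VP16 transactivation; 0% = DMSO with VP16-transfected cells and 100% = DMSO with cells lacking VP16; higher means less reporter light so more repression of VP16 activity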
* hit, by the source's call; . = no result given. An excerpt weighted towards active compounds, which were near 1.1% of everything screened.

SMILES	MT1-MMP act inh	Vif imaging	HCV core dimer	NR2E3 ag-1	NR2E3 ag-2	DAGLB inh	NR2E3 ag confirm	GAL4-VP16 luc
Cc1cc(N/N=C/c2ccc(F)cc2)nc(-n2nc(C)cc2C)n1	1.3	-1.1	-1.3	-0.9	94.4*	.	2.8	24.9
CCCCNC(=O)C(NC(=O)c1ccc(-c2ccccc2)cc1)C(=O)c1ccccc1 (stereo unspecified)	0.1	.	.	.	.	.	.	.
Cc1cc(C)cc(N=c2c([N+](=O)[O-])nn(-c3ccc4c(c3)OCCO4)n2O)c1	-12.4	-10.9	4.8	-4.7	50.1	13.1	60.9	12.2
O=C(NNc1ccccc1)C(=O)NNc1ccccc1	-2.5	-4.0	.	.	52.6	1.2	51.8	9.2
NC(=O)CSc1n[nH]c(=O)n1CCc1ccccc1	-0.8	.	-10.3	-1.0	2.0	-0.7	.	.
Cc1ccc(S(=O)(=O)N2[C@@H](c3ccc(Cl)cc3)C(C(=O)O)=CC[C@H]2c2ccc(C(C)C)cc2)cc1	3.1	-8.7	16.4	0.9	70.0	9.1	87.3*	48.1
Cc1ccn2c(Nc3ccccc3)c(-c3ccccn3)nc2c1	9.7	-4.3	-3.7	-2.1	67.6	1.5	90.8*	64.5
CC(=O)Nc1ccc(C=NNc2ccc([N+](=O)[O-])cc2S(=O)(=O)Nc2ccccc2C(=O)O)cc1	0.3	8.0	.	.	2.5	9.7	.	.
Cc1ccc(-c2cc(-c3ccccc3)c(C#N)c(N)n2)o1	-36.3	.	13.0	0.9	-2.4	7.4	.	.
COc1cc(C2CC(=O)c3c([nH]c(C(=O)OCCOC(C)C)c3C)C2)cc(OC)c1OC (stereo unspecified)	14.1	-7.3	-4.9	3.2	53.3	-0.2	52.9	55.6
O=C(COC(=O)Cc1ccc(Cl)cc1)NCc1ccc(Cl)cc1	-1.1	.	.	.	12.1	-0.5	.	.
O=c1c(-c2ccco2)nc2ccccc2n1C(c1ccccn1)c1nc2ccccc2[nH]1 (stereo unspecified)	1.7	.	.	.	.	.	.	.
CCOc1ccc(NS(=O)(=O)c2ccc(C(=O)N3CCCC(C)C3)cc2)cc1 (stereo unspecified)	-7.7	-11.0	-1.6	0.1	54.8	-0.4	73.8*	68.7
O=C(Nc1ccc(S(=O)(=O)N2CCN(Cc3ccccc3)CC2)cc1)c1cnccn1	-4.2	-11.6	-2.9	3.2	61.0	-2.4	86.0*	71.3*
Cc1ccc(Nc2nc(NCc3ccccc3)nc3ccsc23)c(C)c1	-10.0	-15.7	.	.	56.5	.	42.2	50.1
CCOc1ccccc1CN1CCNC(=O)C1CC(=O)N(C)C1CCOCC1 (stereo unspecified)	-0.6	3.8	5.5	-1.9	-10.1	-2.1	.	.
CCOC(=O)C1CCCN(Cc2ccc(OC)c(OCc3ccccc3)c2)C1 (stereo unspecified)	1.2	2.7	7.2	-4.4	6.8	-4.8	.	.
Cn1nc(C(C)(C)C)cc1C(=O)NCc1ccc2c(c1)OCO2	6.0	-20.0	1.9	-4.0	105.1*	-2.7	94.9*	79.4*
COc1ccccc1C(=O)Nc1nc2ccccc2s1	-0.8	4.7	2.2	1.2	66.4	-2.9	65.3	52.2
N#Cc1c(NCc2ccccc2)ccnc1NCc1cccnc1	.	-12.6	2.9	0.6	66.2	0.2	57.1	55.6
Cc1nnnn1/C(=C\c1ccccc1)C(=O)OCC(=O)Nc1ccc(Cl)cc1F	0.0	-8.1	2.4	-1.6	60.6	-3.3	49.3	5.4
OC[C@@H]1CN(Cc2ccc(-c3ccccc3)cc2)C[C@H](n2cnc3c(NCc4ccncc4)ncnc32)O1	0.2	-21.6	.	.	54.9	.	74.2*	52.7
OC[C@@H]1CN(Cc2ccc(-c3ccccc3)cc2)C[C@H](n2cnc3c(NCc4ccco4)ncnc32)O1	15.0	-13.0	.	.	69.9	.	75.0*	39.0
CCCCNC(=O)c1[nH]c(C2CCNCC2)nc1-c1cccc(C(F)(F)F)c1	-0.5	.	.	.	.	.	.	.
COCCN(C(=S)Nc1ccc(C)cc1)C(C)c1cccnc1 (stereo unspecified)	2.2	-0.1	1.2	-1.0	-7.4	0.1	.	.
SMILES	MT1-MMP act inh	Vif imaging	HCV core dimer	NR2E3 ag-1	NR2E3 ag-2	DAGLB inh	NR2E3 ag confirm	GAL4-VP16 luc
CCOc1cc(S(=O)(=O)NCc2ccncc2)ccc1Cl	-7.1	3.2	0.7	4.3	88.1*	.	97.3*	87.4*
CC(=O)NC(=C(Cl)Cl)S(=O)(=O)c1ccccc1	-0.2	.	4.0	-4.7	50.7	2.8	6.3	-7.0
CCCOC(=O)c1ccc(OCC(O)Cn2c(C)nc3ccccc32)cc1 (stereo unspecified)	2.8	-47.6	.	.	61.8	-0.2	65.2	70.2
NC(=O)c1ccc(NC(=O)COC(=O)/C=C/c2ccc(Br)o2)cc1	-4.7	-4.2	.	.	9.3	3.5	.	.
COc1ccc(Nc2cc(C)nc(N3CCOCC3)n2)cc1	3.9	-3.3	-1.1	1.1	-29.9	-0.3	.	.
O=C(Nc1ccc(OC(F)(F)F)cc1)Nc1cccc([N+](=O)[O-])c1	-10.2	-20.0	-13.1	-3.5	93.7*	-5.5	99.3*	87.9*
CC(=O)c1cccc(NC(=O)CSc2ccc(-c3ccco3)nn2)c1	0.4	-0.8	10.0	0.4	-59.7	2.7	.	.
Nc1nc(-c2cccnc2)nn1C(=O)Cc1ccccc1	-0.8	-0.6	-8.1	0.6	-3.4	1.6	.	.
COCCCNC(=S)N1CCN(c2nc(-c3ccc(Cl)cc3)cs2)CC1	-6.3	.	.	.	65.4	-0.4	72.7*	52.7
O=Cc1cc2ccccc2nc1SCCCF	2.0	7.5	9.9	0.4	6.0	-2.9	.	.
CCc1cccc(NS(=O)(=O)c2ccc3c(c2)n(C)c(=O)n3C)c1	-7.0	-6.9	4.4	-0.9	64.4	0.0	58.5	44.2
Cc1ccccc1NC(=S)NCC(c1cccnc1)N(C)C (stereo unspecified)	6.7	2.8	2.9	-1.8	-17.7	0.3	.	.
CC1CC(C)C(=O)C(C(CC2CC(=O)NC(=O)C2)OC(=O)CC(=O)c2ccccc2)C1 (stereo unspecified)	-55.9	9.3	.	.	90.2*	1.3	99.2*	88.1*
CCc1c(C)sc2nc3c(C(=O)N4CCOCC4)cc(C(=O)c4cc(F)ccc4O)cn3c(=O)c12	-18.0	-2.5	3.7	-3.2	-13.7	1.7	.	.
Cc1cccc(OCCCC(=O)Nc2nc3ccccc3[nH]2)c1	-2.5	2.9	-2.1	-1.6	52.6	0.2	72.4*	-17.6
Cn1nc(C(F)(F)F)c(/C=N/OC(=O)c2ccccc2)c1SCc1ccccc1Cl	-1.2	-1.3	-2.1	-4.6	64.6	-19.8	70.6*	69.5
Cc1ccc(-n2sc3cc(F)ccc3c2=O)c(C)c1	20.5	2.5	.	.	53.8	5.8	-1.8	-2.4
CCCCOc1ccc(S(=O)(=O)Nc2ccc(NC(C)=O)cc2)cc1	12.8	-21.2	-0.6	-1.0	70.2*	-0.2	27.2	46.8
CCOC(=O)c1cc(C#N)c(N2CCN(C(=O)c3cccc(C(F)(F)F)c3)CC2)nc1C(F)(F)F	5.4	-22.4	7.3	1.5	49.9	-10.9	25.1	40.0
S=C(Nc1ccccc1)Nc1ccc(OCc2ccc(Cl)cc2Cl)cc1	11.4	9.4	2.9	3.0	75.1*	1.1	65.5	61.4
